Experimental data: PMC10405366 (Molecular pharmaceutics, 2023)

Columns and labels:
[1] = system: female athymic nude (nu/nu) mice; experiment: 14 day tolerability study, IP every 2 days; type: in vivo, mouse
Method in brief: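 Female athymic nude mice (CrTac:NCr-Foxn1nu, 7–8 weeks) were randomized, n = 5 per group. Parent compound was given at 0.1, 0.25, 0.5 or 1.0 mg/kg, or the succinate at molar-equivalent 0.114, 0.285, 0.570 or 1.14 mg/kg. Vehicle was Tween80:Captex200:0.9% saline (8:2:90 v/v). Dosing was IP every 2 days for 14 days. Body weight was recorded every 2 days before dosing, and gross necropsy plus H&E histopathology were done.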

[2] = system: female athymic nude (nu/nu) mice; experiment: Tolerability study: serum chemistry; type: in vivo, mouse
Method in brief: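 Athymic nude mice (n = 5 per group) received test compound or the Tween80:Captex200:saline vehicle IP every 2 days for 14 days. About 2–4 h after the last dose, mice were killed with CO2 and blood was drawn by cardiac puncture. Complete blood counts and serum chemistry were run by a pathology core. Values are given as means ± SD, n = 3–5.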

[3] = Mouse pharmacokinetics, plasma LC-MS/MS; type: in vivo; settings: female C57BL/6 mice
[4] = system: MDA-MB-435; experiment: Cell viability assay; type: cell-based, human; settings: MDA-MB-435
Method in brief: (§1)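 RPMI1640 (OVCAR3, OVCAR4, MDA-MB-435) or DMEM (OVCAR8, MDA-MB-231) was used, with 10% FBS and penicillin/streptomycin. Cells were STR-validated and kept below 20 passages. Cells were plated at 5000 per well overnight, then given test compound at final 0.95–250 nM (nine levels, 0.5% DMSO) for 72 h at 37 °C. Viability was read by CellTiter-Blue absorbance, and IC50 was taken relative to DMSO. Paclitaxel (0.39–100 nM) was the control, with three biological replicates.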

[5] = system: MDA-MB-231; experiment: Cell viability assay; type: cell-based, human; settings: MDA-MB-231
Method in brief: as §1

[6] = 0.114 mg/kg IP every 2 days, 14 days
[7] = 0.285 mg/kg IP every 2 days, 14 days
[8] = 0.570 mg/kg IP every 2 days, removed day 13
[9] = 1.14 mg/kg IP every 2 days, removed at 8 days
[10] = 0.10 mg/kg IP every 2 days, 14 days
[11] = 0.25 mg/kg IP every 2 days, 14 days
[12] = 0.50 mg/kg IP every 2 days, removed day 13
[13] = 1.00 mg/kg IP every 2 days, removed at 8 days

SMILES: CN1C(=O)[C@]23SS[C@@]1(C)C(=O)N2[C@H]1Nc2ccccc2[C@@]1([C@@]12c4ccccc4N[C@@H]1N1C(=O)[C@]4(C)SS[C@]1(C(=O)N4C)[C@H]2OC(=O)CCC(=O)O)[C@@H]3O [verticillin A succinate]
- early removal of mice ([1]; 0.570 mg/kg IP every 2 days): 13 day of treatment
- early removal of mice ([1]; 1.14 mg/kg IP every 2 days): 8 days of treatment
- tolerability ([1]; two higher dose levels, 0.570 and 1.14 mg/kg IP every 2 days): poorly tolerated
- tolerability ([1]; two lower dose levels, 0.114 and 0.285 mg/kg IP every 2 days, 14 days): well tolerated
- ALP [2, 6]: 139 ± 9 U/L
- ALT [2, 6]: 39 ± 6 U/L
- AST [2, 6]: 88 ± 10 U/L
- BUN [2, 6]: 20 ± 1 mg/dL
- GGT [2, 6]: 8 ± 0 U/L
- albumin [2, 6]: 3.7 ± 0.2 g/dL
- amylase [2, 6]: 1039 ± 215 U/L
- calcium [2, 6]: 11.8 ± 0.3 mg/dL
- cholesterol [2, 6]: 141 ± 12 mg/dL
- creatine kinase [2, 6]: 160 ± 37 U/L
- creatinine [2, 6]: 0.43 ± 0.02 mg/dL
- globulin [2, 6]: 2.1 ± 0.2 g/dL
- glucose [2, 6]: 225 ± 28 mg/dL
- lipase [2, 6]: 55 ± 44 U/L
- phosphorous [2, 6]: 11.7 ± 0.8 mg/dL
- total bilirubin [2, 6]: 0.3 ± 0.1 mg/dL
- total protein [2, 6]: 5.8 ± 0.3 g/dL
- triglyceride [2, 6]: 247 ± 70 mg/dL
- ALP [2, 7]: 133 ± 19 U/L
- ALT [2, 7]: 47 ± 13 U/L
- AST [2, 7]: 125 ± 18 U/L
- BUN [2, 7]: 15 ± 1 mg/dL
- GGT [2, 7]: 0 ± 1 U/L
- albumin [2, 7]: 3.4 ± 0.2 g/dL
- amylase [2, 7]: 1208 ± 75 U/L
- calcium [2, 7]: 11.2 ± 0.7 mg/dL
- cholesterol [2, 7]: 146 ± 13 mg/dL
- creatine kinase [2, 7]: 214 ± 28 U/L
- creatinine [2, 7]: 0.42 ± 0.8 mg/dL
- globulin [2, 7]: 2.0 ± 0.2 g/dL
- glucose [2, 7]: 235 ± 10 mg/dL
- lipase [2, 7]: 74 ± 5 U/L
- phosphorous [2, 7]: 11.9 ± 0.8 mg/dL
- total bilirubin [2, 7]: 0.3 ± 0.0 mg/dL
- total protein [2, 7]: 5.4 ± 0.3 g/dL
- triglyceride [2, 7]: 262 ± 68 mg/dL
- ALP [2, 8]: 89 ± 13 U/L
- ALT [2, 8]: 48 ± 25 U/L
- AST [2, 8]: 254 ± 138 U/L
- BUN [2, 8]: 24 ± 8 mg/dL
- GGT [2, 8]: 4 ± 3 U/L
- albumin [2, 8]: 2.6 ± 0.9 g/dL
- amylase [2, 8]: 1203 ± 240 U/L
- calcium [2, 8]: 11.5 ± 0.9 mg/dL
- cholesterol [2, 8]: 115 ± 23 mg/dL
- creatine kinase [2, 8]: 1916 ± 1915 U/L
- creatinine [2, 8]: 0.29 ± 0.05 mg/dL
- globulin [2, 8]: 2.6 ± 1.1 g/dL
- glucose [2, 8]: 172 ± 49 mg/dL
- phosphorous [2, 8]: 15.5 ± 1.4 mg/dL
- total bilirubin [2, 8]: 0.4 ± 0.1 mg/dL
- total protein [2, 8]: 5.2 ± 0.4 g/dL
- triglyceride [2, 8]: 128 ± 38 mg/dL
- ALP [2, 9]: 74 ± 12 U/L
- ALT [2, 9]: 121 ± 145 U/L
- AST [2, 9]: 420 ± 438 U/L
- BUN [2, 9]: 24 ± 4 mg/dL
- GGT [2, 9]: 6 ± 4 U/L
- albumin [2, 9]: 2.4 ± 0.8 g/dL
- amylase [2, 9]: 1221 ± 520 U/L
- calcium [2, 9]: 7.2 ± 5.3 mg/dL
- cholesterol [2, 9]: 111 ± 10 mg/dL
- creatine kinase [2, 9]: 582 ± 384 U/L
- creatinine [2, 9]: 0.26 ± 0.05 mg/dL
- globulin [2, 9]: 2.5 ± 0.8 g/dL
- glucose [2, 9]: 141 ± 62 mg/dL
- lipase [2, 9]: 84 ± 64 U/L
- phosphorous [2, 9]: 12.2 ± 1.0 mg/dL
- total bilirubin [2, 9]: 0.5 ± 0.3 mg/dL
- total protein [2, 9]: 4.9 ± 0.4 g/dL
- triglyceride [2, 9]: 266 ± 160 mg/dL
- plasma concentration ([3]; IV 0.285 mg/kg, initial PK time points): < 3 nM
- cytotoxic activity [4]: pronounced cytotoxic activities
- cytotoxic activity [5]: pronounced cytotoxic activities

SMILES: CN1C(=O)[C@]23SS[C@@]1(C)C(=O)N2[C@H]1Nc2ccccc2[C@@]1([C@@]12c4ccccc4N[C@@H]1N1C(=O)[C@@]4(C)SS[C@]1(C(=O)N4C)[C@H]2O)[C@@H]3O [verticillin A]
- early removal of mice ([1]; 0.5 mg/kg IP every 2 days): 13 day of treatment
- early removal of mice ([1]; 1.0 mg/kg IP every 2 days): 8 days of treatment
- maximal tolerated IP dose ([1]; IP every 2 days, 14 days, female athymic nude mice): 0.25 mg/kg
- tolerability ([1]; two higher dose levels, 0.5 and 1.0 mg/kg IP every 2 days): poorly tolerated
- tolerability ([1]; two lower dose levels, 0.100 and 0.250 mg/kg IP every 2 days, 14 days): well tolerated
- ALP [2, 10]: 163 ± 27 U/L
- ALT [2, 10]: 38 ± 6 U/L
- AST [2, 10]: 98 ± 16 U/L
- BUN [2, 10]: 18 ± 3 mg/dL
- GGT [2, 10]: 5 ± 0 U/L
- albumin [2, 10]: 3.5 ± 0.3 g/dL
- amylase [2, 10]: 1153 ± 176 U/L
- calcium [2, 10]: 11.8 ± 0.4 mg/dL
- cholesterol [2, 10]: 144 ± 16 mg/dL
- creatine kinase [2, 10]: 241 ± 85 U/L
- creatinine [2, 10]: 0.56 ± 0.03 mg/dL
- globulin [2, 10]: 2.2 ± 0.4 g/dL
- glucose [2, 10]: 191 ± 42 mg/dL
- lipase [2, 10]: 43 ± 15 U/L
- phosphorous [2, 10]: 12.8 ± 1.1 mg/dL
- total bilirubin [2, 10]: 0.4 ± 0.1 mg/dL
- total protein [2, 10]: 5.6 ± 0.4 g/dL
- triglyceride [2, 10]: 202 ± 42 mg/dL
- ALP [2, 11]: 141 ± 14 U/L
- ALT [2, 11]: 46 ± 13 U/L
- AST [2, 11]: 112 ± 19 U/L
- BUN [2, 11]: 17 ± 4 mg/dL
- GGT [2, 11]: 3 ± 1 U/L
- albumin [2, 11]: 3.3 ± 0.2 g/dL
- amylase [2, 11]: 1189 ± 89 U/L
- calcium [2, 11]: 11.6 ± 0.5 mg/dL
- cholesterol [2, 11]: 141 ± 10 mg/dL
- creatine kinase [2, 11]: 237 ± 60 U/L
- creatinine [2, 11]: 0.21 ± 0.7 mg/dL
- globulin [2, 11]: 2.1 ± 0.3 g/dL
- glucose [2, 11]: 187 ± 33 mg/dL
- lipase [2, 11]: 71 ± 4 U/L
- phosphorous [2, 11]: 14.0 ± 1.0 mg/dL
- total bilirubin [2, 11]: 0.3 ± 0.0 mg/dL
- total protein [2, 11]: 5.5 ± 0.4 g/dL
- triglyceride [2, 11]: 236 ± 52 mg/dL
- ALP [2, 12]: 92 ± 19 U/L
- ALT [2, 12]: 55 ± 23 U/L
- AST [2, 12]: 201 ± 51 U/L
- BUN [2, 12]: 26 ± 3 mg/dL
- GGT [2, 12]: 7 ± 2 U/L
- albumin [2, 12]: 3.2 ± 0.2 g/dL
- amylase [2, 12]: 1397 ± 318 U/L
- calcium [2, 12]: 11.7 ± 0.4 mg/dL
- cholesterol [2, 12]: 124 ± 22 mg/dL
- creatine kinase [2, 12]: 302 ± 65 U/L
- creatinine [2, 12]: 0.36 ± 0.03 mg/dL
- globulin [2, 12]: 2.1 ± 0.2 g/dL
- glucose [2, 12]: 176 ± 19 mg/dL
- phosphorous [2, 12]: 16.4 ± 2.3 mg/dL
- total bilirubin [2, 12]: 0.4 ± 0.2 mg/dL
- total protein [2, 12]: 5.3 ± 0.3 g/dL
- triglyceride [2, 12]: 187 ± 139 mg/dL
- ALP [2, 13]: 70 ± 61 U/L
- ALT [2, 13]: 44 ± 8 U/L
- AST [2, 13]: 225 ± 68 U/L
- BUN [2, 13]: 25 ± 4 mg/dL
- GGT [2, 13]: 7 ± 3 U/L
- albumin [2, 13]: 2.1 ± 0.9 g/dL
- amylase [2, 13]: 1213 ± 149 U/L
- calcium [2, 13]: 11.4 ± 0.4 mg/dL
- cholesterol [2, 13]: 90 ± 26 mg/dL
- creatine kinase [2, 13]: 498 ± 184 U/L
- creatinine [2, 13]: 0.30 ± 0.12 mg/dL
- globulin [2, 13]: 2.9 ± 1.0 g/dL
- glucose [2, 13]: 116 ± 17 mg/dL
- lipase [2, 13]: 52 ± 22 U/L
- phosphorous [2, 13]: 10.6 ± 6.8 mg/dL
- total bilirubin [2, 13]: 0.3 ± 0.0 mg/dL
- total protein [2, 13]: 5.0 ± 0.4 g/dL
- triglyceride [2, 13]: 114 ± 20 mg/dL
- plasma concentration ([3]; IP 0.25 mg/kg, most results just above the lower limit): 1 to 1000 nM
- plasma concentration ([3]; IV 0.25 mg/kg, most results just above the lower limit): 1 to 1000 nM
- plasma concentration ([3]; oral gavage 2.5 mg/kg, linear range 1–1000 nM): BLOQ
- cytotoxic activity [4]: pronounced cytotoxic activities
- cytotoxic activity [5]: pronounced cytotoxic activities
